Rows were chosen to be rich in hits. Some 2.3% of all compounds tested hit in one or more screens of this group.
TRPC4 agonist = opens the mouse TRPC4 cation channel; Q9QUQ5; HEK293 TRPC4beta/mu-opioid, Fluo4 calcium fluorescence; active compounds read high; B-score at 10 µM; 310,000 compounds, 0.49% hits;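 active = B-score above 5 SD of library B-scores, and initial fluorescence ratio not above library mean plus 5 SD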;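 also: positive B-score marks a calcium rise read as TRPC4 activation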
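System: HEK293 cells stably co-expressing mouse TRPC4beta and mu-opioid receptor; Schedule: Fluo4 dye loading 45 min at room temperature, 110 s recording; Detection: Fluo4 fluorescence, kinetic; Evaluation: B-scored integrated calcium fluorescence ratio; Controls: buffer (low) and maximal DAMGO (high).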
TRPC4 inh = blocks the mouse TRPC4 cation channel | Q9QUQ5 | HEK293 TRPC4beta/mu-opioid, DAMGO-evoked Fluo4 calcium flux; active compounds read low | B-score at 10 µM | 300,000 compounds, 0.39% hits | AID 2247;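 active = B-score over 3 SD under the library average, no early fluorescence shift, positive overall ratio signal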
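Assay system – HEK293 line stably carrying TRPC4beta and mu-opioid receptor · Doses – single dose · Detection – Fluo4 calcium-dye fluorescence, kinetic read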
TRPC6 inhibitor = inhibitors of mouse TRPC6 channel | Q61143 | AID 2553 | B-score at 10 µM | 310,000 compounds, 1.1% hits | HEK293-TRPC6, membrane potential dye, ACh-evoked depolarization; active compounds read low;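 active = B-score under library mean minus 3 SD, initial fluorescence not abnormally high, positive integrated signal ratio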;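 also: B-score derived from integrated fluorescence ratio over the kinetic read; more negative B-score means stronger inhibition of depolarization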
Target sequence (Q61143 whole entry, looked up): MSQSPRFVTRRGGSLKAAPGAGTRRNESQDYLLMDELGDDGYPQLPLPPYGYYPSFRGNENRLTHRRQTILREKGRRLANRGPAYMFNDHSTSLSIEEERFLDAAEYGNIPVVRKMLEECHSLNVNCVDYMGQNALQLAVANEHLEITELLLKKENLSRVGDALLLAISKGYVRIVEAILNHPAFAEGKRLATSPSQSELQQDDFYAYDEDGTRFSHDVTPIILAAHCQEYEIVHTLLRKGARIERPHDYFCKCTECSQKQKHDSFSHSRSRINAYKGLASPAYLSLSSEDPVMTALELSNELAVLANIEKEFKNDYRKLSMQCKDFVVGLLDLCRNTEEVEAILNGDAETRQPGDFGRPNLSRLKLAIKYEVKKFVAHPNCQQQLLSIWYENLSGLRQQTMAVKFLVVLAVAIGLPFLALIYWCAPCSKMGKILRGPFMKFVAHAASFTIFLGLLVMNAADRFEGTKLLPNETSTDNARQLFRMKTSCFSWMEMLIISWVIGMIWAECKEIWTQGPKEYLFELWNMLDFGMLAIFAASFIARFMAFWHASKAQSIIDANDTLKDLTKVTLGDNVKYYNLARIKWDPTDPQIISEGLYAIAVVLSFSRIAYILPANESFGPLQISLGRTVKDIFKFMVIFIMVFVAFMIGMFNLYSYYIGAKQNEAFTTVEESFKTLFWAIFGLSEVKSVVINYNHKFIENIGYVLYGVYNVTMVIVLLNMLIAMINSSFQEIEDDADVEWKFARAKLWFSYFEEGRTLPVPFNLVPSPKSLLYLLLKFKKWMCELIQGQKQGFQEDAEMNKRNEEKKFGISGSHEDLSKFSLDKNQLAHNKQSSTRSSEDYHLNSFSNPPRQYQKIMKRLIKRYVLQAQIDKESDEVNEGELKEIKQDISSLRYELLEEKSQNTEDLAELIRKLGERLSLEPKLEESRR
TRPC4 PAM = TRPC4 (mouse) allosteric potentiation; 310,000 compounds, 0.42% hits; HEK293 TRPC4beta/mu-opioid, DAMGO EC20, Fluo-4 Ca2+ flux; active compounds read high; B-score at 10 µM;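 active = B-score of calcium response area above 5 SD of library B-scores, with initial fluorescence ratio within 5 SD of library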;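 also: B-score of integrated fluorescence ratio over time as area under calcium response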
TRPC6 act = mouse TRPC6 channel activation; Q61143; HEK293-TRPC6 membrane potential dye fluorescence; active compounds read high; B-score at 10 µM; 310,000 compounds, 0.13% hits; AID 2550;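 active = B-score of the integrated fluorescence ratio above library mean plus 3 SD, and starting fluorescence ratio within library mean plus 5 SD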;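 also: higher score means more depolarization so channel activation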
* marks the source's active call; other numbers are inactive results.

Cc1cc(C)n2nc(CC(=O)NNC(=O)COc3ccccc3)nc2n1 was read as TRPC4 agonist inactive, TRPC4 inh inactive, TRPC6 inhibitor inactive, TRPC4 PAM inactive and TRPC6 act inactive.
`CC1(C)CC(=O)C(C=Nc2ccc(C(=O)c3ccccc3)cc2N=CC2=C(O)CC(C)(C)CC2=O)=C(O)C1` gave TRPC4 agonist inactive, TRPC4 inh inactive, TRPC6 inhibitor inactive, TRPC4 PAM inactive and TRPC6 act inactive.
For Cc1ccc(OS(=O)(=O)c2ccc(N3C(=O)CCC3=O)cc2)cc1 the results were TRPC4 agonist inactive, TRPC4 inh inactive, TRPC6 inhibitor inactive, TRPC4 PAM inactive and TRPC6 act inactive.
CSCCC(NC(=O)c1ccccc1Cl)C(=O)NNC(=O)c1ccncc1 (stereo not drawn) was read as TRPC4 agonist inactive, TRPC4 inh inactive, TRPC6 inhibitor inactive, TRPC4 PAM inactive and TRPC6 act inactive.
For Cc1cccc(Nc2c3c(nc4ccccc24)CCC3)c1 the results were TRPC4 agonist inactive, TRPC4 inh -6*, TRPC6 inhibitor inactive, TRPC4 PAM inactive and TRPC6 act inactive.
For CC(=O)N1CCN(c2ccccc2NC(=O)c2cccs2)CC1 the results were TRPC4 agonist inactive, TRPC4 inh -6*, TRPC6 inhibitor inactive, TRPC4 PAM inactive and TRPC6 act inactive.
Screening Cc1cc(C)c(S(=O)(=O)NCCCn2ccnc2)c(C)c1 returned TRPC4 agonist 68*, TRPC4 inh inactive, TRPC6 inhibitor inactive, TRPC4 PAM inactive and TRPC6 act inactive.
`Cc1ccc(S(=O)(=O)Nc2ccc(S(=O)(=O)N3CCOCC3)cc2)cc1[N+](=O)[O-]` gave TRPC4 agonist inactive, TRPC4 inh inactive, TRPC6 inhibitor inactive, TRPC4 PAM inactive and TRPC6 act inactive.
Screening CC(O)(C#CCN1CCCCCC1)c1ccccc1 (stereo not drawn) returned TRPC4 agonist inactive, TRPC4 inh inactive, TRPC6 inhibitor inactive, TRPC4 PAM inactive and TRPC6 act inactive.
`O=C(NCc1ccccc1Cl)C1CCN(C(=O)c2ccco2)CC1` gave TRPC4 agonist inactive, TRPC4 inh inactive, TRPC6 inhibitor inactive, TRPC4 PAM inactive and TRPC6 act inactive.
Screening Cc1cc(N2CCOCC2)nc2ccc(NC(=O)CCC(=O)N3CCN(c4ccccc4)CC3)cc12 returned TRPC4 agonist inactive, TRPC4 inh inactive, TRPC6 inhibitor inactive, TRPC4 PAM inactive and TRPC6 act inactive.
`Cc1cc(N(CCO)CCO)ccc1C(c1ccc(N(CCO)CCO)cc1C)c1ccccc1Cl` gave TRPC4 agonist inactive, TRPC4 inh inactive, TRPC6 inhibitor inactive, TRPC4 PAM 11* and TRPC6 act inactive.
Screening NCCCCCCNS(=O)(=O)c1cccc2c(Cl)cccc12 returned TRPC4 agonist 95*, TRPC4 inh inactive, TRPC6 inhibitor inactive, TRPC4 PAM inactive and TRPC6 act inactive.
`Cc1nnc(N/N=C/c2ccccc2C(F)(F)F)n1N` gave TRPC4 agonist inactive, TRPC4 inh inactive, TRPC6 inhibitor inactive, TRPC4 PAM inactive and TRPC6 act inactive.
For O=C1c2ccccc2C(=O)c2c1cccc2N1CCOCC1 the results were TRPC4 agonist inactive, TRPC4 inh inactive, TRPC6 inhibitor inactive, TRPC4 PAM inactive and TRPC6 act inactive.
For O=C(OCC(=O)N1CCN(C(=O)c2ccco2)CC1)c1cc(-c2ccc(Cl)c(Cl)c2Cl)nc2ccccc12 the results were TRPC4 agonist inactive, TRPC4 inh inactive, TRPC6 inhibitor inactive, TRPC4 PAM inactive and TRPC6 act inactive.
O=Cc1[nH]c2ccccc2c1N(C(=O)CCl)c1ccc([N+](=O)[O-])cc1 was read as TRPC4 agonist 45*, TRPC4 inh inactive, TRPC6 inhibitor inactive, TRPC4 PAM inactive and TRPC6 act inactive.
For COc1ccc(NC(C#N)c2ccccc2OCc2ccccc2)cc1 (stereo not drawn) the results were TRPC4 agonist inactive, TRPC4 inh inactive, TRPC6 inhibitor inactive, TRPC4 PAM 10* and TRPC6 act inactive.
`O=C(NCCNC(=O)c1ccccc1Br)c1cccnc1` gave TRPC4 agonist inactive, TRPC4 inh inactive, TRPC6 inhibitor inactive, TRPC4 PAM inactive and TRPC6 act inactive.
Screening Cc1cccc(OCCCCN2CCNCC2)c1 returned TRPC4 agonist inactive, TRPC4 inh inactive, TRPC6 inhibitor inactive, TRPC4 PAM inactive and TRPC6 act inactive.
`C/C(=N\N1CCN(C)CC1)c1ccc(Cl)c(Cl)c1` gave TRPC4 agonist inactive, TRPC4 inh inactive, TRPC6 inhibitor inactive, TRPC4 PAM 15* and TRPC6 act inactive.
For CN1CCN(CC(=O)N2c3ccccc3Sc3ccccc32)CC1 the results were TRPC4 agonist inactive, TRPC4 inh inactive, TRPC6 inhibitor inactive, TRPC4 PAM inactive and TRPC6 act inactive.
Screening Cc1ccc(-c2c[n+](Cc3ccc(Cl)c(Cl)c3)c3n2CCC3)cc1 returned TRPC4 agonist inactive, TRPC4 inh -8*, TRPC6 inhibitor inactive, TRPC4 PAM inactive and TRPC6 act inactive.
Screening CCOC(=O)C1(CCOc2ccccc2)CCN(Cc2ccc(C(=O)OC)cc2)CC1 returned TRPC4 agonist inactive, TRPC4 inh inactive, TRPC6 inhibitor inactive, TRPC4 PAM inactive and TRPC6 act inactive.
`CCC(=O)N1CCc2cc(OC)c(OC)cc2C1COc1ccc(C(=O)OC)cc1` (stereo not drawn) gave TRPC4 agonist inactive, TRPC4 inh inactive, TRPC6 inhibitor inactive, TRPC4 PAM inactive and TRPC6 act inactive.
COc1cc(C2(c3ccc(O)c(OC)c3)C(=O)Nc3c(C)cc(Br)cc32)ccc1O was read as TRPC4 agonist inactive, TRPC4 inh inactive, TRPC6 inhibitor inactive, TRPC4 PAM 27* and TRPC6 act inactive.
`CC(OC(=O)Cn1cnc2c1c(=O)n(C)c(=O)n2C)C(=O)Nc1ccc(Cl)cc1` (stereo not drawn) gave TRPC4 agonist inactive, TRPC4 inh -8*, TRPC6 inhibitor inactive, TRPC4 PAM inactive and TRPC6 act inactive.
COc1ccc(/C=C2/SC(=S)N(CCCC(=O)Nc3ccccc3C(=O)O)C2=O)cc1 was read as TRPC4 agonist inactive, TRPC4 inh -6*, TRPC6 inhibitor inactive, TRPC4 PAM inactive and TRPC6 act inactive.

Screens from PubChem BioAssay.
